Test system: not listed separately
Assay: Stability in aqueous buffer
Type: physicochemical
Details: not given

| Half-life (t1/2) for the spontaneous hydrolysis | SMILES |
| --- | --- |
| 38.7 ± 4.1 min | O=C1c2cnn(C(=O)C3CC3)c2CCC1Br (stereo not drawn) [Compound 10a] |

Same assay, conditions: Half-life (t1/2) for the spontaneous hydrolysis

| half-life | SMILES |
| --- | --- |
| 235 ± 18.2 min | O=C(C1CC1)n1cc2c(n1)CCC(Br)(Br)C2=O [Compound 9b, 5,5-dibromo-2-(cyclopropanecarbonyl)-2,5,6,7-tetrahydro-4H-indazol-4-one] |
| 53.9 min | O=C1c2cnn(C(=O)C3CC3)c2CCC1Br (stereo not drawn) [Compound 10a] |

Target: T1, Human neutrophil elastase (HNE) (Homo sapiens, UniProt P08246)
T1 sequence (P08246 30-267): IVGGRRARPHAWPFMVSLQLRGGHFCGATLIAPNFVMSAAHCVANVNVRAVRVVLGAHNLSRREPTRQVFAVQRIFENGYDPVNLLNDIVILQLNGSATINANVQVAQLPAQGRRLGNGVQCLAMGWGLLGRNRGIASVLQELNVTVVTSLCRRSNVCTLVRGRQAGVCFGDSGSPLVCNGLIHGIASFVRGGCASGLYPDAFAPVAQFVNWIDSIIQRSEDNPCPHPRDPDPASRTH
Assay: HNE inhibitory activity
Type: biochemical
Details: not given

| SMILES | Ki |
| --- | --- |
| O=C1CCCc2nn(-c3cccc(C(F)(F)F)c3)cc21 [Compound 6c] | > 50 µM |
| O=C1CCCc2nn(Cc3cccc(C(F)(F)F)c3)cc21 [Compound 6d] | > 50 µM |
| O=C1CCCc2nn(Cc3ccccc3)cc21 [Compound 6e] | > 50 µM |
| CC(C)(C)OC(=O)N1CCN(C(=O)Cn2cc3c(n2)CCCC3=O)CC1 [Compound 6g] | > 50 µM |
| O=C1CCCc2nn(CC(=O)N3CCNCC3)cc21 [Compound 6h] | > 50 µM |
| O=C1CCCc2c1cnn2-c1cccc(C(F)(F)F)c1 [Compound 7c] | > 50 µM |
| O=C1CCCc2c1cnn2Cc1cccc(C(F)(F)F)c1 [Compound 7d] | > 50 µM |
| O=C1CCCc2c1cnn2Cc1ccccc1 [Compound 7e] | > 50 µM |
| CC(C)(C)OC(=O)N1CCN(C(=O)Cn2ncc3c2CCCC3=O)CC1 [Compound 7g] | > 50 µM |

The remaining lines, values ahead:

| Ki | SMILES |
| --- | --- |
| > 50 µM | CC(C)(C)OC(=O)n1cc2c(n1)CCC(Br)C2=O (stereo not drawn) [Compound 9e] |
| > 50 µM | O=C1c2cn(CC(=O)N3CCN(c4ccccc4)CC3)nc2CCC1Br (stereo not drawn) [Compound 9f] |
| > 50 µM | O=C1c2cnn(CC(=O)N3CCN(c4ccccc4)CC3)c2CCC1Br (stereo not drawn) [Compound 10d] |
| > 50 µM | O=C(C1CC1)N(C(=O)C1CC1)C1CCCc2c1cnn2-c1ccccc1 (stereo not drawn) [Compound 14a] |
| > 50 µM | O=C(NC1CCCc2c1cnn2-c1ccccc1)C1CC1 (stereo not drawn) [Compound 14b] |
| > 50 µM | Cc1cccc(C(=O)NC2CCCc3c2cnn3-c2ccccc2)c1 (stereo not drawn) [Compound 14c] |

Same assay, conditions: as described

| HNE inhibitory activity (in words) | SMILES |
| --- | --- |
| complete inactivity | O=C1CCCc2nn(-c3cccc(C(F)(F)F)c3)cc21 [Compound 6c] |
| complete inactivity | O=C1CCCc2nn(Cc3cccc(C(F)(F)F)c3)cc21 [Compound 6d] |
| complete inactivity | O=C1CCCc2nn(Cc3ccccc3)cc21 [Compound 6e] |
| complete inactivity | O=C1CCCc2c1cnn2-c1cccc(C(F)(F)F)c1 [Compound 7c] |
| complete inactivity | O=C1CCCc2c1cnn2Cc1cccc(C(F)(F)F)c1 [Compound 7d] |
| complete inactivity | O=C1CCCc2c1cnn2Cc1ccccc1 [Compound 7e] |

| SMILES | HNE inhibitory activity (in words) |
| --- | --- |
| CC(C)(C)OC(=O)n1cc2c(n1)CCC(Br)C2=O (stereo not drawn) [Compound 9e] | low active or devoid of HNE inhibitory activity |
| O=C1c2cn(CC(=O)N3CCN(c4ccccc4)CC3)nc2CCC1Br (stereo not drawn) [Compound 9f] | low active or devoid of HNE inhibitory activity |
| O=C1c2cnn(CC(=O)N3CCN(c4ccccc4)CC3)c2CCC1Br (stereo not drawn) [Compound 10d] | low active or devoid of HNE inhibitory activity |

Test system: not listed separately
Assay: Chemical stability in human plasma
Type: in vitro ADME
Details: pooled human plasma, 37 °C, 2.5 μM, 0, 30, 60, 120 min
Procedure, shortened: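 Test compound at 2.5 μM (below its K_M) incubated in pooled plasma from healthy volunteers at 37 °C, in triplicate, sampled at 0, 30, 60 and 120 min. Remaining analyte was quantified by LC-MS/MS in MRM mode. Degradation was treated as first-order: the slope of ln(concentration) versus time gave the rate constant k, from which t1/2 was calculated.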

| SMILES | Stability in human plasma (in words) |
| --- | --- |
| Cc1cccc(C(=O)n2cc3c(n2)CCCC3=O)c1 [Compound 6a] | rapid degradation rate |
| O=C1CCCc2nn(Cc3cccc(C(F)(F)F)c3)cc21 [Compound 6d] | maintained their spiked concentration for all of the incubation times |
| Cc1cccc(C(=O)n2ncc3c2CCCC3=O)c1 [Compound 7a] | rapid degradation rate |
| O=C1CCCc2c1cnn2Cc1cccc(C(F)(F)F)c1 [Compound 7d] | maintained their spiked concentration for all of the incubation times |

Same assay, conditions: pooled human plasma, 37 °C, 2.5 μM, 0-120 min

| Half time in human plasma | SMILES |
| --- | --- |
| ~6 min | Cc1cccc(C(=O)n2cc3c(n2)CCCC3=O)c1 [Compound 6a] |
| ~6 min | Cc1cccc(C(=O)n2ncc3c2CCCC3=O)c1 [Compound 7a] |
